Marks after values point to notes of the source that are not given here.
Tests used:
[1] = tested on: luminal epithelium of the uterus; assay: Histology of uterine luminal epithelial cell height in immature rats; assay type: in vivo, Sprague Dawley rats; conditions: 3 days
Outline: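 Rats got daily s.c. doses for 3 days from postnatal day 20 and were killed 27 h after the last dose. Uteri were fixed in Bouin's solution for 24 h, paraffin-embedded, cut as 8 µm serial cross sections and H&E-stained. Luminal epithelial cell height was measured by light microscopy in the mid-region of each horn, in five areas from five sections ~160 µm apart. Mean and SD were reported; Dunnett's test compared groups with sesame-oil controls.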

human ERα = target: T1, human ERα (Homo sapiens, UniProt P03372); assay: Ligand binding assay for ERα
T1 sequence (P03372 1-595): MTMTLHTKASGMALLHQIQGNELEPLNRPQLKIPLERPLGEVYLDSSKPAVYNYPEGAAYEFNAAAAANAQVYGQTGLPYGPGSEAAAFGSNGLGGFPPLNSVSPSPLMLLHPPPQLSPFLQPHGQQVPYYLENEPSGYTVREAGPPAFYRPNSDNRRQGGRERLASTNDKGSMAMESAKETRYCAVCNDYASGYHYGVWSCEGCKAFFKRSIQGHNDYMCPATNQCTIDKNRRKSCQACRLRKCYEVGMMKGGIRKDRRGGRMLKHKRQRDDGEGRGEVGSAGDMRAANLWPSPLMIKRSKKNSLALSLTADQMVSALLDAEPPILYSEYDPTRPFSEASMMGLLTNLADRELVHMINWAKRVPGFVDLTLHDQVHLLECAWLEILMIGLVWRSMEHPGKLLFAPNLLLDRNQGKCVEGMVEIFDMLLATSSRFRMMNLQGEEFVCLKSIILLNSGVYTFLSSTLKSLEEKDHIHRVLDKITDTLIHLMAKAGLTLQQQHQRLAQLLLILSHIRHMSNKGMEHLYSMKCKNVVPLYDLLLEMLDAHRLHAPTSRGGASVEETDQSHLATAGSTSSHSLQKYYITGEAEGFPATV

uterus of immature rats = assay: Uterotrophic assay in immature female rats; assay type: in vivo, Sprague Dawley rats; conditions: 3 days; for Body weight, mean / Uterus wet weight, mean / Uterus/body weight: immature female rats; for Change in wet uterine weight: immature rats
Outline: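 Female Sprague Dawley rats were housed at 23±1°C on a standard diet. From postnatal day 20 they were injected s.c. once daily for 3 days at 10 ml/kg in sesame oil. Doses were test compound at 1 g/kg/day or 17α-ethynylestradiol at 0.1 or 3 µg/kg/day; controls got sesame oil. Vaginal opening and clinical signs were monitored. On day 23, 27 h after the last dose, uteri were excised with ovaries attached and weighed. Dunnett's test was used versus controls.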

human ERβ = human ERβ (Homo sapiens, UniProt Q92731); assay: Ligand binding assay for ERβ
MCF-7 cells = assay: MCF-7 cell proliferation assay; assay type: cell-based, human; conditions: 1 μM
Outline: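 MCF-7 cells were kept in RPMI-1640 with 10% heat-inactivated FBS at 37°C and 5% CO2. Cells were seeded at 10 000 cells/well in phenol red-free RPMI-1640 with 10% charcoal dextran-treated FBS. After 1 day the medium was changed and cells received test compound (0.001–0.1 mM) or 0.5 nM E2, with or without 1 µM tamoxifen. After three days, proliferation was read by colorimetric MTT assay. Mean and SD of six experiments.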

[2] = 1 g kg^−1 day^−1 s.c., vs vehicle-treated controls

Chain of human ERβ (Q92731 whole entry): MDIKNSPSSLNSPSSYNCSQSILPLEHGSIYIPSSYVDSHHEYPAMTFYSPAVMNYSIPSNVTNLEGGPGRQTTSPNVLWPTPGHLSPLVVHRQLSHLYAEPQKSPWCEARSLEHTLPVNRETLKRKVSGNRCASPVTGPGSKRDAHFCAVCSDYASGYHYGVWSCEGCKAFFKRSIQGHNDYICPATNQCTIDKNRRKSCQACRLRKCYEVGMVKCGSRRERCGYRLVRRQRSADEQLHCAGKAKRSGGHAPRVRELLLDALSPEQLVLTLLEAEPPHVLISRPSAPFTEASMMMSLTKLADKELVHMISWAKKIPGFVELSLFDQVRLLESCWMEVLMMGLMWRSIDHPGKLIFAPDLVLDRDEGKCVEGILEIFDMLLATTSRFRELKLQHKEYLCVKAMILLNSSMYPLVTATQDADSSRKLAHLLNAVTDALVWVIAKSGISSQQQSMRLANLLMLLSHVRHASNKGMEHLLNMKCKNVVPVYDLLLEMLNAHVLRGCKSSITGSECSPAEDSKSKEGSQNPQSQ

SMILES | Hypertrophy of the uterine luminal epithelium [1, 2] | Effect upon the ability of E2 to bind to ERα (human ERα) | Body weight, mean (uterus of immature rats; 1 g kg^−1 day^−1 s.c.) | Uterus wet weight, mean (uterus of immature rats; 1 g kg^−1 day^−1 s.c.) | Uterus/body weight (uterus of immature rats; 1 g kg^−1 day^−1 s.c.) | Change in wet uterine weight (uterus of immature rats; 1 g kg^−1 day^−1 s.c.) | IC50 (human ERβ) | Hypertrophy of the uterine luminal epithelium (luminal height) ([1]; 0.1 μg kg^−1 day^−1 s.c.) | Hypertrophy of the uterine luminal epithelium ([1]; 3 μg kg^−1 day^−1 s.c.) | Body weight, mean (uterus of immature rats; 0.1 μg kg^−1 day^−1 s.c.) | Uterus wet weight, mean (uterus of immature rats; 0.1 μg kg^−1 day^−1 s.c.) | Uterus/body weight (uterus of immature rats; 0.1 μg kg^−1 day^−1 s.c.) | Body weight, mean (uterus of immature rats; 3 μg kg^−1 day^−1 s.c.) | Uterus wet weight, mean (uterus of immature rats; 3 μg kg^−1 day^−1 s.c.) | Uterus/body weight (uterus of immature rats; 3 μg kg^−1 day^−1 s.c.) | Increase in wet uterine weight compared with vehicle-treated controls (uterus of immature rats; doses of 0.1 and 3 μg kg^−1 day^−1 s.c.) | Effect on MCF-7 proliferation when administered alone (MCF-7 cells)
O=C(O)CCCCCCCCCO [10HDA, 10-hydroxydecanoic acid] | mild hypertrophy | little or no effect | 45.8 g | 25.2 mg | 0.55 | did not detect an increase | 140 µM | – | – | – | – | – | – | – | – | – | –
C=C(CC[C@@H](C)[C@H]1CC[C@H]2[C@@H]3CC=C4C[C@@H](O)CC[C@]4(C)[C@H]3CC[C@]12C)C(C)C [24MET, 24-methylenecholesterol] | mild hypertrophy | little or no effect | 47.5 g | 25.9 mg | 0.55 | did not detect an increase | 6 µM | – | – | – | – | – | – | – | – | – | –
CCCCCCC/C=C/C(=O)O [2DEA, trans-2-decenoic acid] | mild hypertrophy | little or no effect | 45.9 g | 22.9 mg | 0.51 | did not detect an increase | 17 µM | – | – | – | – | – | – | – | – | – | –
C#C[C@]1(O)CC[C@H]2[C@@H]3CCc4cc(O)ccc4[C@H]3CC[C@@]21C [17αEE2, 17α-ethynylestradiol, reference compound] | – | – | – | – | – | – | – | only a mild increase in luminal height | marked hypertrophy | 47.9 g | 41.0 ^** mg | 0.87 | 47.1 g | 115 ^** mg | 2.5 | over 1.5 fold | –
CC/C(=C(\c1ccccc1)c1ccc(OCCN(C)C)cc1)c1ccccc1 [tamoxifen] | – | – | – | – | – | – | – | – | – | – | – | – | – | – | – | – | no effect on proliferation
O=C(O)/C=C/CCCCCCCO [10H2DA, 10-hydroxy-trans-2-decenoic acid] | mild hypertrophy | little or no effect | 42.9 ^* g | 25.9 mg | 0.59 | did not detect an increase | 90 µM | – | – | – | – | – | – | – | – | – | –

From paper PMC2529378 (Evidence-based Complementary and Alternative Medicine : eCAM, 2007)
